Assay [1] relates to caspase-3 level in HeLa tumor xenograft. Put plainly: Caspase-3 level detected in Dox-treated tumors. The following applies: intratumoral Dox 0.2 mg, 4 days post treatment. It counts as in vivo, nude mice. The gist of the method: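 HeLa xenografts on the right shoulder of nude mice were imaged before and 4 days after intratumoral Dox (0.2 mg). The 18F-labeled caspase-3-activatable nano-aggregation tracer or its D-peptide control (5–15 MBq) was given i.v. by tail vein. Static 5 min PET scans were taken at 65, 125 and 182 min post injection. Tumor and muscle uptake was reported as %ID/g, with the tumor/muscle ratio taken from average region uptake.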

The test system of assay [2] is caspase-3 activity in HeLa cell lysates. Kind of assay: Caspase-3 assay of lysates of Dox-treated HeLa cells. Format: cell-based. To be noted: doxorubicin 2 μM, 24 h.
The subject of a further assay is apoptotic tumors. To be noted: ref 7a; cited from earlier work.

We go through two compounds from article PMC4077287 (Angewandte Chemie (International ed. in English), 2013).

`COc1cccc2c1C(=O)c1c(O)c3c(c(O)c1C2=O)C[C@@](O)(C(=O)CO)C[C@@H]3O[C@H]1C[C@H](N)[C@H](O)[C@H](C)O1` [Dox, doxorubicin]: in assay [1], the “caspase-3 level increase in treated tumors” value was 1.9 fold. Moreover, the “caspase-3 activity of lysates of Dox-treated cells vs non-treated cells” value in assay [2] is 9.5 fold.

Consider `O=C1C(=O)N(Cc2cn(CC[18F])nn2)c2ccc(S(=O)(=O)N3CCCC3COc3ccc(F)cc3F)cc21` (stereo not drawn) [[^18F]ICMT-11], for which, in the assay with apoptotic tumors, the “trend of uptake in apoptotic tumors over time after injection” value was “decreased over the time after injection”.
